Reference: article PMC9535927 (The Biochemical journal, 2020)
Read-outs that look alike come from different tables or passages of the source.

What was measured:
ASCT2 [1] = type: cell-based, rat/human
ASCT2 [2] = target: T1, ASCT2 (Homo sapiens, UniProt Q15758); assay: Radiotracer flux: 14C BMAA uptake in ASCT2-transfected MDCK-II cell monolayers; type: cell-based
T1 sequence (Q15758 1-541): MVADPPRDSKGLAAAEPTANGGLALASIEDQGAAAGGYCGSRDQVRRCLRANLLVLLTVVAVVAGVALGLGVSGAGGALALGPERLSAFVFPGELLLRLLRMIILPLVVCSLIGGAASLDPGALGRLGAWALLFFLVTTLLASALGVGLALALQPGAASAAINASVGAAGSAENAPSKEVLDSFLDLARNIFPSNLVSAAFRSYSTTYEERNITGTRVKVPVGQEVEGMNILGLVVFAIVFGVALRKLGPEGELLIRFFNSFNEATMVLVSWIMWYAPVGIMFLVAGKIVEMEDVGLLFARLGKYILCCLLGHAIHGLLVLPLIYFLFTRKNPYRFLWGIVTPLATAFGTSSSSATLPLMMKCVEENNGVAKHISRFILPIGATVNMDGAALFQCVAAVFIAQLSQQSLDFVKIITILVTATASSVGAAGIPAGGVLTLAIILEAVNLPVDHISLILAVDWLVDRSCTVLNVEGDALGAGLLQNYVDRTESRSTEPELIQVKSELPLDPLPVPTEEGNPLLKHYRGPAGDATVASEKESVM
Method in brief: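 ASCT2-transfected MDCK-II cells grown as monolayers on transwell membranes, assayed 48 h after transfection. After washing, 2 mM 14C BMAA was applied apically for 5 min. Apical and basolateral solutions were then aspirated and both sides washed. Cells were extracted in acetonitrile:water (50:50) and the extract counted by liquid scintillation. Uptake is given as pmol/min/cm2 and compared with non-ASCT2-expressing control cells.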

rASCT2 = target: T2, rASCT2 (Rattus norvegicus, UniProt D3ZJ25); assay: Glutamine uptake fluorescence assay; type: cell-based
T2 sequence (D3ZJ25 1-555): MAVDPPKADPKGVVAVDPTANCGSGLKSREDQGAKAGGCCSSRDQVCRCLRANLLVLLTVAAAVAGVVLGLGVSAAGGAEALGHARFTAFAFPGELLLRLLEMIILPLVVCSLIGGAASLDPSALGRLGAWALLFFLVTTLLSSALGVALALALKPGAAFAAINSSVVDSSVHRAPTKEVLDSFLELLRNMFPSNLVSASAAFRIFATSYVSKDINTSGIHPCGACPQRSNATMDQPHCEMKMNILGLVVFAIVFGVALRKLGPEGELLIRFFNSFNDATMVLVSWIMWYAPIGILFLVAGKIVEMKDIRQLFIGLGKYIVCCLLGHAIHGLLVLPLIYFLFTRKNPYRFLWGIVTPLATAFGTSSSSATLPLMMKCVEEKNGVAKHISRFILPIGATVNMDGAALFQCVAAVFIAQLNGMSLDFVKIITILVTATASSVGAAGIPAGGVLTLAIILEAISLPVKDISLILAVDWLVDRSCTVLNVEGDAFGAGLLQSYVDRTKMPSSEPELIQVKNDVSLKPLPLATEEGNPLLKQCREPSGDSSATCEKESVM

[3] = Proton ionisation constants; type: physicochemical; conditions: pH 7.4
[4] = cited from earlier work
ASCT2 [5] = conditions: read-out: Ki (competes with alanine for the substrate binding site); cited from earlier work
[6] = 2 mM, pH 7.40, intracellular SCN-
[7] = 4 mM (D-2,3-DAP: up to 4 mM), pH 7.40

CNC[C@H](N)C(=O)O [BMAA, β-N-Methylamino-L-Alanine]
inward current relative to the maximum anion current induced by L-alanine (ASCT2 [1]; pH 7.40, V = 0 mV): less than 20% | uptake of 14C BMAA (ASCT2 [2]; 2 mM, control cells (non-ASCT2 expressing)): 163 ± 36 pmol/min/cm^2 | transport rate by ASCT2, fold lower than L-glutamine (ASCT2 [2]; if transported at all, inferred from sensitivity of uptake assay): at least 10 fold

NC[C@H](N)C(=O)O [L-DAP, L-2,3-diaminopropionic acid]
direction of evoked current at low pH (ASCT2 [1]; 2 mM, extracellular pH below 6.50, V = 0 mV): outwardly directed | current elicited on application to ASCT2-expressing cells (ASCT2 [1]; [6]): elicited an inwardly-directed current | apparent valence from slope of log(Km) vs. voltage (ASCT2 [1]; extracellular 140 mM NaCl, intracellular 130 mM NaSCN, pH 7.4): 0.21 ± 0.04 | decrease in fluorescence emission in the Venus range (glutamine uptake) (rASCT2; 500 μM glutamine plus 2 mM test compound): 1.00 ± 1.14% | protonation of the α-amino group [3]: 20% | pKa of the α-amino group [4]: 6.7

NC(=O)CC[C@H](N)C(=O)O [glutamine]
decrease in fluorescence emission in the Venus range (glutamine uptake) (rASCT2; 500 μM glutamine applied externally alone): 11.2 ± 0.89%

O=C(O)[C@@H]1C[C@@H](Cc2ccc(-c3ccccc3)cc2)CN1 [BPP, (R)-γ-(4-biphenylmethyl)-L-proline]
Ki (ASCT2 [5]): 3 µM

NC[C@@H](N)C(=O)O [D-2,3-DAP]
current elicited on application to ASCT2-expressing cells (ASCT2 [1]; [7]): did not produce any current

NCCCC[C@H](N)C(=O)O [L-lysine]
current elicited on application to ASCT2-expressing cells (ASCT2 [1]; [7]): not significantly different from zero

N[C@@H](COCc1ccccc1)C(=O)O [benzylserine]
decrease in fluorescence emission in the Venus range (glutamine uptake) (rASCT2; 500 μM glutamine plus 5 mM test compound): 2.70 ± 1.25%

NC(=O)CCCC(N)C(=O)O (centres unmarked) [homoglutamine]
current elicited on application to ASCT2-expressing cells (ASCT2 [1]; pH 7.4): outward current

NCCC[C@H](N)C(=O)O [L-ornithine]
current elicited on application to ASCT2-expressing cells (ASCT2 [1]; [7]): not significantly different from zero

NCC[C@H](N)C(=O)O [L-DAB, L-2,4-diaminobutyric acid]
current elicited on application to ASCT2-expressing cells (ASCT2 [1]; [6]): produced an inward current, however, with smaller magnitude than that generated by L-DAP
